Entries after “also recorded” stand apart in the source; their conditions may differ.
Key:
TRPV1-WT [1] = molecular target: T1, TRPV1-WT (Rattus norvegicus, UniProt O35433); assay type: cell-based; details: Hill fit of dose–response, native lipids
TRPV1-R721A [2] = molecular target: T2, TRPV1-R721A (Rattus norvegicus, UniProt O35433, R721A); assay type: cell-based; details: Hill fit of dose–response, native lipids
TRPV1-WT [3] = molecular target: T1, TRPV1-WT; assay type: cell-based; details: Hill fit of dose–response, 1 µM capsaicin
Procedure, shortened: (§1)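 Rat TRPV1 (WT or R721A) transiently expressed in F-11 cells and used 12–48 h post-transfection. […] Bath was 130 mM NaCl, 10 mM HEPES, 0.2 mM EDTA, pH 7.4, with steps from 0 mV to ±100 mV. Vehicle-subtracted currents were Hill-fitted per patch, normalized to Imax, and pooled (mean, SEM).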

TRPV1-R721A [4] = molecular target: T2, TRPV1-R721A; assay type: cell-based; details: for Hill slope nH, phosphoinositide activation of TRPV1-R721A: Hill fit of dose–response, 1 µM capsaicin
Procedure, shortened: as §1

TRPV1 = details: ref Collins and Gordon, 2013; cited from earlier work
[5] = R721A mutation compared with WT

T2 sequence (O35433 whole entry R721A): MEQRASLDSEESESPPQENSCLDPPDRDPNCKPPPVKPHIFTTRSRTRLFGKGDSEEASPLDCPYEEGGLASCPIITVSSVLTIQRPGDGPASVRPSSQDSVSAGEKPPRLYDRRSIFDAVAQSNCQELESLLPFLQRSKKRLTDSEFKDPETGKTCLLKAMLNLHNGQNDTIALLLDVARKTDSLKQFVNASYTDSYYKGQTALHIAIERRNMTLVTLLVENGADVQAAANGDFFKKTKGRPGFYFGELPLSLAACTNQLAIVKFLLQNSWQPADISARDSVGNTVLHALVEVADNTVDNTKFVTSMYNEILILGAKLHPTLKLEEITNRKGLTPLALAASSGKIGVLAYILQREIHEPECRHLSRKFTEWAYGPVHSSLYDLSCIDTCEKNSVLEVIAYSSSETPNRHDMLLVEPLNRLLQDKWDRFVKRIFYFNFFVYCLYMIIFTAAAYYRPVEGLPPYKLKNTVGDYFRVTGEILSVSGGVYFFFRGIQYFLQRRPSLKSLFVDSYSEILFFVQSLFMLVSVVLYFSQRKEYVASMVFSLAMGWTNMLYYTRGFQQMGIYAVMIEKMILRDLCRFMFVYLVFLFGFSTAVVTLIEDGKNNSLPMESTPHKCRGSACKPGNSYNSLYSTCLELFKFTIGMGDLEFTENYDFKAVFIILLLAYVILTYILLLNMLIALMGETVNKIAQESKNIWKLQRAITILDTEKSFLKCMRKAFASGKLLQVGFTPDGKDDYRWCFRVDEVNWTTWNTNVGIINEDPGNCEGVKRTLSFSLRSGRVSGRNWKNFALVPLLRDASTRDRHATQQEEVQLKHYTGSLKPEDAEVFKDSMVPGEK
T1 sequence (O35433 whole entry): as the sequence (O35433 whole entry R721A) above, with A721R counted along it

Hill slope nH, capsaicin activation of TRPV1-WT (TRPV1-WT [1]) | Hill slope nH, capsaicin activation of TRPV1-R721A (TRPV1-R721A [2]) | Hill slope nH, phosphoinositide activation of TRPV1-WT (TRPV1-WT [3]) | Hill slope nH, phosphoinositide activation of TRPV1-R721A (TRPV1-R721A [4]) | decrease in the EC50 value, TRPV1-R721A versus TRPV1-WT (TRPV1-R721A [4]; [5]) [fold] | increase in the EC50 value, TRPV1-R721A versus TRPV1-WT (TRPV1-R721A [4]; [5]) [fold] | Structure (SMILES) | decrease in the EC50 for activation produced by the R721A mutation (in words) (TRPV1-R721A [4]; [5]) | K1/2 of activating effects on TRPV1 in the plasma membrane (TRPV1) [mol %]
1 | 1 | – | – | – | – | COc1cc(CNC(=O)CCCC/C=C/C(C)C)ccc1O [capsaicin] | – | –
– | – | 2 | 2 | 150 | – | CCCCCCCC(=O)OC[C@H](COP(=O)(O)O[C@H]1[C@H](O)[C@@H](O)[C@H](OP(=O)(O)O)[C@@H](O)[C@H]1O)OC(=O)CCCCCCC [diC8-PI(4)P] | more than two orders of magnitude; also recorded: over two orders of magnitude | –
– | – | 2 | 2 | – | 1.3 | CCCCCCCC(=O)OC[C@H](COP(=O)(O)O[C@@H]1[C@H](O)[C@H](O)[C@@H](OP(=O)(O)O)[C@H](OP(=O)(O)O)[C@H]1O)OC(=O)CCCCCCC [diC8-PI(4,5)P2, phosphoinositide 4,5-bisphosphate] | – | ~0.03

From paper PMC4411251 (The Journal of General Physiology, 2015)
